Results from ChEMBL document CHEMBL4411275, “Design, synthesis and biological evaluation of quinoline-indole derivatives as anti-tubulin agents targeting the colchicine binding site” (Eur J Med Chem, 2019).

Assays:
HCT-8 = assay: Antiproliferative activity against human HCT8 cells after 72 hrs by MTT assay; format: functional, cell-based; conditions: HCT-8, 72 h
Procedure, shortened: (§1)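 Cells preincubated 24 h at 37 °C, 5% CO₂. Compounds added at several concentrations in medium with 0.1% DMSO for 72 h. MTT (5 mg/mL in PBS) then added for 4 h, and optical density read at 490 nm. IC50 taken from dose-response curves; mean ± SD of at least three independent experiments.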

[1] = Drug resistance index, ratio of IC50 for ADR-resistant human Bel7402/ADR cells to IC50 for human Bel7402 cells; format: functional
Procedure, shortened: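 Resistant and parental sensitive lines exposed to a range of compound concentrations in medium with 0.1% DMSO for 72 h at 37 °C, 5% CO2, after 24 h pre-culture. MTT added for 4 h, absorbance read at 490 nm. IC50 from dose-response curves, at least three independent experiments. DRI = IC50 resistant / IC50 parental.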

HepG2 = assay: Antiproliferative activity against human HepG2 cells after 72 hrs by MTT assay; format: functional, cell-based; conditions: HepG2, 72 h; procedure, shortened: as §1
[2] = Antiproliferative activity against human ADR-resistant Bel7402/ADR cells after 72 hrs by MTT assay; format: functional; conditions: Bel-7402, 72 h; procedure, shortened: as §1
HUVEC [3] = assay: Antiproliferative activity against HUVEC at 2 to 4 nM after 6 hrs; format: cell-based; conditions: human, 0.004 µM
K562/VCR = assay: Antiproliferative activity against human VCR-resistant K562/VCR cells after 72 hrs by MTT assay; format: functional, cell-based; procedure, shortened: as §1
K562 [4] = assay: Induction of apoptosis in human K562 cells after 48 hrs by […]-based flow cytometric analysis; format: functional, cell-based
K562 [5] = assay: Induction of mitochondrial membrane potential loss in human K562 cells assessed as intact mitochondrial membrane at 2 nM after 48 hrs by JC-1 dye-based flow cytometric analysis (RVB = 93.17%)
K562 [6] = assay: Induction of mitochondrial membrane potential loss in human K562 cells assessed as intact mitochondrial membrane at 1 nM after 48 hrs by JC-1 dye-based flow cytometric analysis (RVB = 93.17%)
[7] = Toxicity in ICR mouse xenografted with […] cells assessed as body weight loss at 20 mg/kg/day, iv for 21 days; format: organism-based; conditions: in vivo, 504 h
Procedure, shortened: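 H22 cells (1×10^6) implanted s.c. in right flank of male ICR mice (five weeks old), eight per group. Body weight recorded every 2 days during treatment.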

K562 [8] = assay: Antiproliferative activity against human K562 cells after 72 hrs by MTT assay; format: functional, cell-based; conditions: K562, 72 h; procedure, shortened: as §1
K562 [9] = assay: Induction of apoptosis in human K562 cells at 4 nM after 48 hrs by Annexin-V/propidium iodide staining-based flow cytometric analysis (reference value: 5.96%)
K562 [10] = assay: Cell cycle arrest in human K562 cells assessed as accumulation of cells at S phase at 2 nM after 48 hrs by propidium iodide staining-based flow cytometric analysis (reference value: 19.93%); format: functional
K562 [11] = assay: Induction of mitochondrial membrane potential loss in human K562 cells assessed as collapsed mitochondrial membrane at 1 nM after 48 hrs by JC-1 dye-based flow cytometric analysis (RVB = 6.17%)
A549/TR = assay: Antiproliferative activity against human taxol-resistant A549/TR cells after 72 hrs by MTT assay; format: functional, cell-based; procedure, shortened: as §1
Tubulin (Sus scrofa) = Tubulin (Sus scrofa) (UniProt P02554+P02550); assay: Inhibition of [3H]-colchicine binding to biotinylated porcine tubulin at 1 uM after 2 hrs by SPA relative to control; format: protein assay
Sequence of Tubulin (Sus scrofa) (P02550 whole entry, looked up): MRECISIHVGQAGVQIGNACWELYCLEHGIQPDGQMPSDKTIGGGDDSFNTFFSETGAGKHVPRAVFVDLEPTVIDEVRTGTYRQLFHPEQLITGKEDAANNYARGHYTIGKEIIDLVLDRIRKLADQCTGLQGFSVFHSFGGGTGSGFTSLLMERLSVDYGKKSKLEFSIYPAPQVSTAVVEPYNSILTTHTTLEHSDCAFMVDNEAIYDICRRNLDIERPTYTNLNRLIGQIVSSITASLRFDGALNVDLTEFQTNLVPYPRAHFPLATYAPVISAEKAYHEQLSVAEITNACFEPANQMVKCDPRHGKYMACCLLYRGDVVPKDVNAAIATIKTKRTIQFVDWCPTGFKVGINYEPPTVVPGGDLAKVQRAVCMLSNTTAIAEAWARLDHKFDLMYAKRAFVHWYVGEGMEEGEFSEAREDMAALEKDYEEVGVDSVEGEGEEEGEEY
Sequence of Tubulin (Sus scrofa) (P02554 whole entry, looked up): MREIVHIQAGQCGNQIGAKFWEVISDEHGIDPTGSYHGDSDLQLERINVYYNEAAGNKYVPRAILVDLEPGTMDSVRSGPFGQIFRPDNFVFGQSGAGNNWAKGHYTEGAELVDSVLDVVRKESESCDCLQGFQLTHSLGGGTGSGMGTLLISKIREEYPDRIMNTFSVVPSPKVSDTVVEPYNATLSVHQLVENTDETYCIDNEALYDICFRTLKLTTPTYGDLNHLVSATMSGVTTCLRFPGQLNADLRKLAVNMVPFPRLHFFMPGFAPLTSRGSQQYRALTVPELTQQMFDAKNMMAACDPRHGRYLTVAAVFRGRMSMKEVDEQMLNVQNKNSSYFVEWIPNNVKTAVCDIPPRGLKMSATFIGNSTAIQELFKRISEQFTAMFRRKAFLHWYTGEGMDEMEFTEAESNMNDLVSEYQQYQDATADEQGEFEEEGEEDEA
Procedure, shortened: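 Scintillation proximity assay: 0.08 μM [3H]colchicine incubated with biotinylated porcine tubulin (0.5 μg) and test compound for 2 h at 37 °C in 80 mM PIPES pH 6.8, 1 mM EGTA, 10% glycerol, 1 mM MgCl2, 1 mM GTP. Streptavidin SPA beads then added, and bound radioactivity counted by scintillation counter.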

A549 = assay: Antiproliferative activity against human A549 cells after 72 hrs by MTT assay; format: functional, cell-based; conditions: A549, 72 h; procedure, shortened: as §1
Tubulin (Homo sapiens) = Tubulin (Homo sapiens) (UniProt P68371+Q9H4B7+P0DPH7+P68366+Q13509+Q71U36+P04350+Q3ZCM7+P07437+P68363+Q9BQE3+Q6PEY2+Q13885+Q9BVA1+Q9BUF5); assay: Induction of microtubule disruption in human K562 cells after 24 hrs by DAPI staining-based fluorescence assay; format: cell-based
Procedure, shortened: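 K562 cells exposed 24 h to 1, 2 or 4 nM compound or 0.1% DMSO. Fixed in 4% paraformaldehyde and blocked 20 min with goat serum at room temperature. Incubated with anti-α-tubulin monoclonal antibody for 2 h at 37 °C, then fluorescent antibody, with DAPI nuclear counterstain. Imaged by confocal microscopy.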

HUVEC [12] = assay: Anti-vascular activity in HUVEC assessed as inhibition of tube formation after 6 hrs by inverted microscopic analysis; format: functional, cell-based; conditions: Homo sapiens
Procedure, shortened: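 Matrigel thawed overnight at 4 °C and polymerised at 37 °C for 30 min. HUVECs in DMEM seeded at 50,000 cells/well, then exposed to 1, 2 or 4 nM compound or vehicle for 6 h at 37 °C. Capillary-like tubes photographed under an inverted microscope.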

H22 (Mus musculus) [13] = assay: Antitumor activity against mouse H22 cells xenografted in ICR mouse assessed as reduction in tumor weight at 10 mg/kg/day, iv for 21 days relative to control; parameters: scale not given: the % may be the effect or the level left
K562 [14] = assay: Induction of apoptosis in human K562 cells at 2 nM after 48 hrs by Annexin-V/propidium iodide staining-based flow cytometric analysis (reference value: 5.96%)
HUVEC [15] = assay: Anti-migratory activity in HUVEC after 24 hrs by inverted microscopic analysis; format: functional, cell-based; conditions: Homo sapiens
Procedure, shortened: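 Scratch wound made in monolayers with a 200 μL pipette tip, then washed twice with PBS. Medium with 1, 2 or 4 nM compound added. Phase-contrast images taken at 0 h and 24 h, and the migration distance into the wound measured manually.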

H22 (Mus musculus) [16] = assay: Antiproliferative activity against mouse H22 cells after 72 hrs by MTT assay; conditions: H22, 72 h
L02 = assay: Antiproliferative activity against human LO2 cells after 72 hrs by MTT assay; format: cell-based; conditions: L02, 72 h; procedure, shortened: as §1
K562 [17] = assay: Cell cycle arrest in human K562 cells assessed as accumulation of cells at S phase at 1 nM after 48 hrs by propidium iodide staining-based flow cytometric analysis (reference value: 19.93%); format: functional
[18] = Drug resistance index, ratio of IC50 for VCR-resistant human K562/VCR cells to IC50 for human K562 cells; format: functional
K562 [19] = assay: Induction of mitochondrial membrane potential loss in human K562 cells assessed as intact mitochondrial membrane at 4 nM after 48 hrs by JC-1 dye-based flow cytometric analysis (RVB = 93.17%)

For C=C(c1ccc2c(ccn2CO)c1)c1cc(C)nc2ccccc12, the IC50 (HCT-8) was 7 nM, the “Ratio IC50” value [1] was 6.1 and the IC50 (HepG2) was 6 nM. For the same compound, the IC50 [2] was 61 nM, the Activity (HUVEC [3]) was “Non-Toxic” and the IC50 (K562/VCR) was 31 nM. The Activity (K562 [4]) was “Dose-dependent effect”, the Activity (K562 [5]) was 45.4% and the Activity (K562 [6]) was 70.66%. For the same compound, the Activity [7] was “Non-Toxic”, the IC50 (K562 [8]) was 2 nM and the Activity (K562 [9]) was 72.8%. For the same compound, the Activity (K562 [10]) was 33.21%, the Activity (K562 [11]) was 28.99% and the IC50 (A549/TR) was 119 nM. The inhibition (Tubulin (Sus scrofa)) was 79.4%, the IC50 (A549) was 9 nM and the Activity (Tubulin (Homo sapiens)) was “Dose-dependent effect”. The Activity (HUVEC [12]) was “Dose-dependent effect”, the Activity (H22 (Mus musculus) [13]) was 48.8% and the Activity (K562 [14]) was 54.9%. For the same compound, the Activity (HUVEC [15]) was “Dose-dependent effect”, the IC50 (H22 (Mus musculus) [16]) was 6 nM and the IC50 (L02) was 48 nM. The Activity (K562 [17]) was 27.38%, the “Ratio IC50” value [18] was 15.5 and the Activity (K562 [19]) was 26.27%.
